# Compound activity: PubChem, several laboratories
# A selection: hits, their analogues and other compounds. The true share with any hit is near 3.7%.
# GAA850 FXN act – frataxin GAA850 promoter activation; 360,000 tested, 0.56% active; AID 540364; HEK293 lucGAA850 FXN promoter luciferase reporter, 24 h; percent of 10 µM SAHA response; activation, % at 6 µM;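 active means activation above the average of all compounds screened plus 3 SD, cutoff fixed separately per campaign, cut at about 7.5% in these data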
# JMJD2C inh – human JMJD2C demethylase inhibition. 330,000 tested, 0.069% active. GST-JMJD2C(1-420) H3K9me3 demethylation, DELFIA europium. Q9H3R0. inhibition, % at 2.35 µM;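 active means more than half of a compound's replicate wells show inhibition beyond 50%, single wells judged on their own value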;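 further: signal counts dimethyl H3K9 product captured on neutravidin plate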
# SR-BI uptake up – activators of SR-BI mediated HDL lipid uptake; activation, % at 12.5 µM; CHO ldlA[mSR-BI] cells, DiI-HDL uptake fluorescence, 3 h; 100 = double the neutral-control signal; 320,000 tested, 0.096% active;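 active means mean replicate activation of at least 60% and every replicate at or above 60%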
#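 Assay system: CHO ldlA[mSR-BI] cells, LDL receptor-null, SR-BI overexpressing; medium: Ham's F12 with 0.5% BSA, HEPES 25 mM, pH 7.4; also added: DiI-HDL 10 µg/mL; timing: 3 h uptake period with compound, 37 °C; signal: DiI fluorescence, bottom read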
# SR-BI DiI inh – inhibitors of mouse SR-BI mediated HDL lipid uptake. Q61009. ldlA[mSR-BI] CHO cells, DiI-HDL uptake fluorescence, 3 h. inhibition, % at 12.5 µM. 320,000 tested, 0.96% active;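 active means mean replicate inhibition of at least 70% and a set share of replicates each scoring 70 or more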
# Target sequence (Q61009 whole entry, looked up): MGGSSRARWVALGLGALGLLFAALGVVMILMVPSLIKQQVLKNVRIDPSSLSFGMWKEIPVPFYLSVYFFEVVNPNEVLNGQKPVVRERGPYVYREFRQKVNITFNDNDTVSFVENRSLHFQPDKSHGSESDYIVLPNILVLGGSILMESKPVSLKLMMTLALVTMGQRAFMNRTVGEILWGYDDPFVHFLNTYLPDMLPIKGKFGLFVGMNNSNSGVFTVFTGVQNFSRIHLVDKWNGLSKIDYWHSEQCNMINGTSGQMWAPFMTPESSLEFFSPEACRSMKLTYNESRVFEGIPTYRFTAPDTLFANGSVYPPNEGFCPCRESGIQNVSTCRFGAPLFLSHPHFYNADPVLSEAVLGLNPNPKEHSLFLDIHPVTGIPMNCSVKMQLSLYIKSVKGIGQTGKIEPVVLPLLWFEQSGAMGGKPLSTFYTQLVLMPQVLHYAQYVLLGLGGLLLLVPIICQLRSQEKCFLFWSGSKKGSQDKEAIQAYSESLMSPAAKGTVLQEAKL
# AHR act – activators of human aryl hydrocarbon receptor; 320,000 tested, 2.5% active; activation, % at 5 µM; AHR-responsive luciferase reporter cells, luminescence; in the data active means activation above about 47%
# Hits are given with their value; . = inactive; ? = inconclusive; / = no result given.
SMILES,GAA850 FXN act,JMJD2C inh,SR-BI uptake up,SR-BI DiI inh,AHR act
CCOc1cc(C=NN=C2c3ccccc3-c3ccccc32)ccc1O,.,/,.,76.1,/
CC(C)NC(=O)C1CCN(C2CCN(C(=O)c3ccc4cccc(F)c4n3)CC2)CC1,.,.,.,.,.
Cc1ccc2c(c1)sc(=NC(=O)c1cccs1)n2C,.,.,.,.,56
N#Cc1nc(COc2ccc(Cl)cc2Cl)oc1N1CCN(c2ccccc2)CC1,.,.,118,.,.
CN(C)/C=C1/Oc2c(ccc3ccccc23)C1=O,.,.,.,.,66
Cn1c(NC(=O)/C=C\c2ccccc2)cc(=O)n(C)c1=O,.,.,.,.,49.8
CC(=O)N1c2ccc3ccccc3c2C2C=CCC2C1c1ccc(Br)cc1 (configuration not stated),/,.,/,/,85
O=C(N/N=C/c1ccc(Cl)cc1Cl)c1n[nH]c2c1CCCC2,.,.,.,.,.
O=[N+]([O-])c1cccc(-c2nc(-c3ccncc3)no2)c1,.,.,.,.,.
NC(=O)/C(=C\c1ccccc1)NC(=O)c1ccc(NC(=O)c2ccccc2)cc1,.,.,.,.,.
COc1ccccc1/C=C\C=N\NC(=O)CCn1nnc2ccccc21,.,?,.,.,74
Cn1cccc1CNC(=S)Nc1ccccc1Cl,.,.,/,/,.
CC(C)(C)NS(=O)(=O)c1ccc(NC(=O)c2cc(-c3ccccc3)nc3ccccc23)cc1,.,.,.,.,.
COc1ccc(CNn2c(C)nc3ccccc3c2=O)cc1,.,.,.,.,70
COc1ccc(C(=O)NNC(=S)NC(=O)c2cccs2)cc1,.,.,.,.,.
O=C(O)c1ccc(-c2noc(-c3ccccc3Cl)n2)cc1,.,.,.,.,.
Clc1ccc2[nH]c3c(NCC4CCCO4)ncnc3c2c1 (configuration not stated),/,.,/,/,76.2
O=[N+]([O-])c1cccc(/C=C/c2ccc3cccc(O)c3n2)c1,.,.,.,.,.
O=C(COc1ccccc1)c1cn(CC(=O)N2CCCC2)c2ccccc12,.,.,.,.,.
N#C/C(=N\Nc1ccccc1F)c1nc(-c2ccccc2)cs1,.,.,.,71,.
Cc1cc(N)n(-c2cc(C)c3ccccc3n2)n1,.,.,.,.,.
S=C(NCc1cccnc1)Nc1ccc(Cl)cc1,.,.,.,.,.
S=c1nc(-c2ccccc2)[nH]c2ccccc12,.,.,.,.,57
CC(=O)Nc1ccc(C(=O)Nc2ccc3c(c2)OCO3)cc1,.,.,.,.,.
COCc1ccc(-c2c(-c3ccccc3OC)sc3cc4c(cc23)OCO4)cc1,.,.,.,.,51.1
SMILES,GAA850 FXN act,JMJD2C inh,SR-BI uptake up,SR-BI DiI inh,AHR act
CCCc1ccc(-c2cc(C(=O)N/N=C/c3ccc([N+](=O)[O-])o3)c3ccccc3n2)cc1,.,.,.,95,.
COc1ccc(CCNC(=O)C2CCCN(S(=O)(=O)c3ccc(F)cc3)C2)cc1OC (configuration not stated),.,.,.,.,.
COc1ccc(CCN2CC(C(=O)NCc3ccc(F)cc3)CC2=O)cc1OC (configuration not stated),.,.,/,/,.
C/C(CS(=O)(=O)c1ccc(Cl)c(Cl)c1)=N/NC(N)=S,.,.,.,80.8,.
Cc1c(C(=O)O)cccc1-c1ccc(/C=N/Nc2ccc(Br)cc2)o1,.,.,.,.,134.2
Fc1ccc(N2CCN(C(c3cccs3)c3nnnn3C3CCCC3)CC2)cc1 (configuration not stated),.,.,.,.,.
Brc1cc2c(cc1CSc1ncccn1)OCO2,.,.,/,/,.
NC(N)=N/N=C/c1cc([N+](=O)[O-])ccc1O,.,.,.,.,.
CC(=O)Nc1cc2nn(-c3ccccc3)nc2cc1C,.,.,.,.,55
COc1ccccc1C(=O)N/C(N)=N/c1nc2ccccc2o1,.,.,/,/,69.2
Cc1ccccc1Oc1ccc2c(c1)[C@@H]1C[C@H](N(C)C(=O)c3ccco3)[C@H]([C@H](C)O)C(=O)N1CC2,.,/,/,/,/
CCc1c(C)nc2ccc(Br)cc2c1Cl,.,.,.,.,.
COc1ccc(Nc2nc(N)nc(CSc3n[nH]c(-c4ccccc4)n3)n2)cc1,.,.,.,.,48.6
CCC(CC)NC(=O)CN1CCN(S(=O)(=O)c2ccc(Br)s2)CC1,.,/,.,.,/
CC(NC(=O)C1c2ccccc2Oc2ccccc21)C1CCCO1 (configuration not stated),.,.,.,.,.
O=C(O)CN1C(=O)/C(=C\c2cccc(OCc3ccccc3F)c2)SC1=S,.,.,.,.,.
COc1ccc(C)cc1NC(=O)CCc1c(C)nn(-c2ccc(N3CCCCC3)nn2)c1C,.,.,.,71.1,.
COc1cccc(OCc2cc(/C=N/Nc3ccc(C(=O)O)cc3)ccc2OC)c1,.,.,.,.,.
CS/C(N)=N/N=C/c1cc(Br)cc(Br)c1O,.,.,.,.,66.4
CC(C)c1ccc(C2=C(O)c3ccccc3C(=O)C2=O)cc1,.,.,.,.,54
O=C(C#Cc1ccccc1)c1ccccc1,9.3,/,/,/,/
CSc1ccccc1C(=O)Nc1ccc(C)c(C)c1,.,102,.,.,.
Nc1nccc(N2CCCCC2)n1,.,/,/,/,/
Cc1ccc(Nc2nc(N)nc(CSc3ncccn3)n2)cc1,.,.,.,.,67.8
CS(=O)(=O)N(CC(=O)Nc1ccc(CC#N)cc1)c1ccc(C23CC4CC(CC(C4)C2)C3)cc1,11,.,.,.,.
SMILES,GAA850 FXN act,JMJD2C inh,SR-BI uptake up,SR-BI DiI inh,AHR act
CCc1ccc(/C=N/NC(=O)c2cc(C3CC3)nc3ccc(Br)cc23)s1,.,.,.,87,.
Cc1[nH]n(C(N)=S)c(=O)c1N=Nc1cc(-c2ccc(Br)cc2)[nH]n1,.,.,.,.,55
COc1cc(-c2nnc3sc(C4CCCCC4)nn23)cc(OC)c1OC,.,.,.,.,.
COc1cc(Cl)cc(/C=C/c2ccc3cccc(O)c3n2)c1OC,.,.,.,.,.
COc1ccc(OC)c(-c2cc(C(=O)Nc3cccc(Cl)c3)no2)c1,.,.,.,94,55
Cc1ccc(NC(=O)OCC(F)(F)C(F)F)cc1NC(=O)OCC(F)(F)C(F)F,.,.,.,.,55
Cc1cc(C)c2sc(NC(=O)c3ccc(N4C(=O)CCC4=O)cc3)nc2c1,.,.,/,/,.
COCCn1c(SCC(=O)Nc2ccc(NC(C)=O)cc2)nc2c([nH]c3ccccc32)c1=O,.,.,.,.,74
Cc1cccc(NS(=O)(=O)c2cccc3nsnc23)c1,.,56,.,.,.
COc1cccc(OCC(=O)NNC(=O)c2ccc(-c3ccccc3)cc2)c1,.,.,.,.,.
